Experimental data reported in publication PMC10630944 (Molecular Pharmaceutics, 2023).

Columns and labels:
H446 cells [1] = experiment: DNA damage, γH2AX imaging and Western blot, H446 cells; assay type: cell-based, human
Summary of the method: (§1)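 Cells (5 × 10^4/well) were exposed for 2 h to PBS, unlabeled peptide, free 211At or test compound (1.85, 3.7, 18.5, 37 kBq), then recovered 24 h in fresh medium. For imaging, cells were fixed, permeabilized and stained with mouse anti-γH2AX (1:800). For blotting, RIPA lysates (BCA-normalized) were run on 10% SDS-PAGE and transferred to PVDF. Blocking was 5% milk for 1 h, anti-γH2AX was applied at 4 °C for 12 h, with ECL detection and GAPDH as loading control.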

A549 cells [2] = experiment: In vitro cytotoxicity; assay type: cell-based, human; settings: 24 h exposure, low-level SSTR2 A549 cells
SCLC tumors (H446) [3] = experiment: MHC-I and calreticulin expression in SCLC tumors; assay type: in vivo, BALB/c nude mice; settings: 1110 kBq administration group, day 1, 4, and 8
Summary of the method: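 In nude mice bearing s.c. H446 tumors, test compound was given i.v. as 1110 kBq once or 370 kBq on days 0, 3 and 7, with PBS controls. Tumors were examined on days 1, 4 and 8 after treatment. MHC-I and calreticulin were stained by immunohistochemistry per manufacturer's instructions, and expression was quantified. Three independent experiments were run in triplicate, reported as mean ± s.d.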

[4] = In vitro stability in mouse serum; assay type: in vitro ADME; settings: room temperature, 24 h of incubation, iTLC, average of three independent samples
A549 cells [5] = experiment: DNA damage, γH2AX imaging and Western blot, A549 cells; assay type: cell-based, human
Summary of the method: as §1

SCLC tumors (H446) [6] = experiment: Therapeutic efficacy against SCLC; assay type: in vivo, BALB/c nude mice; settings: for tumor growth compared with the PBS control group: n = 6–10
Summary of the method: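 Xenografts were s.c. H446 (1 × 10^7 cells) in male BALB/c nude mice, randomized 2 weeks post-inoculation. Tumor size and weight were tracked for 30 days (n = 6–10), and tumor volumes were analysed by one-way ANOVA. At day 30, formalin-fixed tumors had H&E and γH2AX immunofluorescence.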

H446 cells [7] = experiment: Cellular uptake / binding ratio, H446 cells; assay type: cell-based, human
Summary of the method: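 Cells were grown in RPMI-1640 with 10% FCS at 37 °C and 5% CO2. Suspensions of 5 × 10^6 cells in PBS, in low-bind tubes, got 3.7 kBq and were agitated at 37 °C for 1, 3 or 6 h. Cells were then pelleted and rinsed twice with ice-cold PBS, and pellets and pooled supernatant/washes were gamma-counted. Parallel tubes held unlabeled peptide as blocker for nonspecific binding. Three independent experiments were run in triplicate.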

[8] = Biodistribution in SCLC tumor-bearing BALB/c nude mice; assay type: in vivo
Summary of the method: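 H446 cells (1 × 10^7 in 0.2 mL PBS) implanted subcutaneously in left shoulder of male nude mice, 4–5 weeks, 20 ± 1 g. 211At-labelled test compound or free 211At (1110 kBq each) given in parallel via tail vein, n = 4 per group. Killed at 1, 3, 6, 12, 24 h. Tumor, main tissues and whole blood weighed and gamma-counted. Values as %ID/g (thyroid %ID/organ), mean ± s.d.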

[9] = Adverse effects in SCLC tumor-bearing mice; assay type: in vivo, BALB/c nude mice
Summary of the method: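 H446 cells (1 × 10^7 in 0.2 mL PBS) were implanted s.c. in the left shoulder of male BALB/c nude mice aged 4–5 weeks (20 ± 1 g). Mice were randomized at 2 weeks and given i.v. tail-vein PBS, unlabeled peptide 5 mg/kg, or test compound (370 kBq, 1110 kBq, or 370 kBq on days 0, 3 and 7). Body weight was followed for 30 days. Blood counts were taken on days 14 and 28 (n = 4). ALT, AST, BUN and Cr were measured on day 28. Liver, spleen, kidney, stomach and lung were H&E-stained at day 30.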

[10] = groups A, D (1110 kBq) and E (3 × 370 kBq), day 30
[11] = groups D (1110 kBq) and E (3 × 370 kBq), day 30

Question: Which “γH2AX protein, Western blot, H446 cells” value (H446 cells [1]; 1.85, 3.7, 18.5, or 37 kBq) does the source give for “N-succinimidyl-3-[^211At]astatobenzoate-Oct [[^211At]SAB-Oct]” here?
Answer: The value was “visually increased”.

Question: And the “level of γH2AX in H446 cells compared to PBS” value (H446 cells [1]; 18.5 and 37 kBq, ****P < 0.001)?
Answer: Its value is “distinct dose-dependent increase”.

Question: And the “in vitro cytotoxicity to A549 cells” value (A549 cells [2])?
Answer: Its value is “specifically killed SSTR2-positive SCLC cells but not low-level SSTR2 A549 cells”.

Question: And the “expression of MHC-I and calreticulin in tumor over time” value (SCLC tumors (H446) [3])?
Answer: The value was “first increasing and then decreasing”.

Question: And the “radiochemical purity (RCP) after incubation in mouse serum” value [4]?
Answer: Its value is 93%.

Question: What about the “γH2AX protein expression, Western blot, A549 cells” value (A549 cells [5]; 1.85, 3.7, 18.5, or 37 kBq) of the same substance?
Answer: The value was “slightly expressed only when the dose reached 18.5 or 37 kBq”.

Question: And the “level of γH2AX in A549 cells compared to PBS” value (A549 cells [5]; 37 kBq, ***P < 0.001, still much lower than in H446)?
Answer: The value was “slightly higher”.

Question: What about the “tumor cell necrosis in H&E assay” value (SCLC tumors (H446) [6]; 1110 kBq, day 30, compared with PBS and unlabeled octreotide groups) of the same substance?
Answer: Its value is “highest cell necrosis”.

Question: What about the “clusters of γH2AX foci in dissected tumors” value (SCLC tumors (H446) [6]; 1110 kBq, day 30 after injection) of the same substance?
Answer: The value was “still visible”.

Question: And the “tumor growth compared with the PBS control group” value (SCLC tumors (H446) [6]; group C, single i.v. injection 370 kBq, monitored 30 days)?
Answer: The value was “significantly inhibited”.

Question: What about the “tumor growth compared with the PBS control group” value (SCLC tumors (H446) [6]; group D, single i.v. injection 1110 kBq, monitored 30 days) of the same substance?
Answer: Its value is “significantly inhibited”.

Question: What about the “tumor growth compared with the PBS control group” value (SCLC tumors (H446) [6]; group E, 3 times 370 kBq on days 0, 3, and 7, monitored 30 days) of the same substance?
Answer: Its value is “significantly inhibited”.

Question: What about the “binding ratio to H446 cells in comparison to A549 cells” value (H446 cells [7]; 5 × 10^6 cells in PBS, 3.7 kBq, 37 °C, 1, 3 and 6 h, gamma counter, triplicate) of the same substance?
Answer: Its value is “significantly higher”.

Question: What about the “binding ratio to H446 cells with Oct block” value (H446 cells [7]; 100-fold excesses of unlabeled Oct as blocking agent) of the same substance?
Answer: Its value is “markedly decreased”.

Question: And the “uptake in the lung and intestines” value ([8]; 1110 kBq i.v.)?
Answer: Its value is “physiologically high uptake”.

Question: What about the “radioactivity uptake in the thyroid” value ([8]; 1110 kBq i.v., 1 to 24 h) of the same substance?
Answer: Its value is “low radioactivity uptake”.

Question: What about the “stomach uptake at 1 h postinjection” value ([8]; 1110 kBq i.v., 1 h, n = 4, mean ± s.d., gamma counter) of the same substance?
Answer: The value was 17.99 ± 19.65 % ID/g.

Question: And the maximum tumor uptake ([8]; 1110 kBq i.v., 3 h postinjection, n = 4, mean ± s.d.)?
Answer: The maximum tumor uptake was 11.46 ± 4.35 % ID/g.

Question: And the “radioactivity in all tissues after 24 h” value ([8]; 1110 kBq i.v., 24 h)?
Answer: Its value is “Low levels of radioactivity”.

Question: What about the “stomach uptake at 24 h” value ([8]; 1110 kBq i.v., 24 h, n = 4, mean ± s.d.) of the same substance?
Answer: Its value is 2.87 ± 0.86 % ID/g.

Question: And the deastatination in vivo ([8]; observed in the spleen, lung, and stomach)?
Answer: Its deastatination in vivo is “slight deastatination”.

Question: What about the “liver or kidney biochemical function” value ([9]; 1110 kBq) of the same substance?
Answer: Its value is “did not significantly alter”.

Question: What about the “leukocytopenia or weight loss” value ([9]; 1110 kBq doses) of the same substance?
Answer: The value was “not observed”.

Question: What about the leukocytopenia ([9]; 1110 kBq group, day 28) of the same substance?
Answer: Its leukocytopenia is “No leukocytopenia”.

Question: What about the Bun values ([9]; 1110 kBq, day 28, P > 0.05) of the same substance?
Answer: The Bun values was “trend of decreased Bun values”.

Question: What about the “blood cells (leukocyte, lymphocyte, thrombocyte, erythrocyte counts, hematocrit, hemoglobin)” value ([9]; day 14 and day 28 postinjection, 1110 kBq or multiple dosing, n = 4) of the same substance?
Answer: The value was “no significant change”.

Question: And the “difference in ALT and AST concentrations between each group” value ([9]; day 28, P > 0.05, groups A–E)?
Answer: Its value is “not significant”.

Question: And the “difference in Bun and Cr concentrations between treatments” value ([9]; day 28, P > 0.05, groups A–E)?
Answer: The value was “not significant”.

Question: And the “liver H&E” value [9, 10]?
Answer: Its value is “No obvious morphological difference”.

Question: What about the “lung H&E” value [9, 10] of the same substance?
Answer: Its value is “no obvious abnormalities”.

Question: And the “kidney H&E” value [9, 11]?
Answer: The value was “brush border of a few renal tubular epithelial cells was slightly exfoliated”.

Question: What about the “stomach H&E” value [9, 11] of the same substance?
Answer: The value was “mild exfoliation of extensive mucosal epithelium”.
